Assay results as given in ChEMBL document CHEMBL1142115, “Furanocembranoids from the stem bark of Croton oblongifolius” (J Nat Prod, 2007).
≈ marks a conversion by molar mass, not a printed value.

What was measured:
Format in all cases: cell-based
[1] = Cytotoxicity against human BT474 cells by MTT assay; details: BT-474
Procedure, shortened: (§1)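 In vitro cytotoxicity by MTT colorimetric read-out on human tumor cultures: BT474 (breast carcinoma), CHAGO (lung carcinoma), Hep-G2 (hepatocarcinoma), KATO-3 (gastric carcinoma) and SW-620 (colon carcinoma). Each pure isolate was tested on all five lines.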

[2] = Cytotoxicity against human CHAGO cells by MTT assay; procedure, shortened: as §1
HepG2 = experiment: Cytotoxicity against human HepG2 cells by MTT assay; procedure, shortened: as §1
[3] = Cytotoxicity against human KATO3 cells by MTT assay; procedure, shortened: as §1
SW-620 = experiment: Cytotoxicity against human SW620 cells by MTT assay; procedure, shortened: as §1

## CC(C)[C@H]1/C=C/[C@@](C)(O)CC[C@@H]2O[C@@]2(C)Cc2cc(co2)CC1 [FURANOCEMBRANOID 2]
[1]
  IC50: 9.5 µg/mL (≈ 29.8 µM)
[2]
  IC50: > 10 µg/mL
HepG2
  IC50: > 10 µg/mL
[3]
  IC50: 6.8 µg/mL (≈ 21.4 µM)
SW-620
  IC50: 9.9 µg/mL (≈ 31.1 µM)

## C/C1=C\CC[C@](C)(O)/C=C/[C@H](C(C)C)CCc2coc(c2)C1 [FURANOCEMBRANOID 1]
[1]
  IC50: 7.8 µg/mL (≈ 25.8 µM)
[2]
  IC50: 7 µg/mL (≈ 23.1 µM)
HepG2
  IC50: 5.6 µg/mL (≈ 18.5 µM)
[3]
  IC50: 5.9 µg/mL (≈ 19.5 µM)
SW-620
  IC50: 6.3 µg/mL (≈ 20.8 µM)

## CC(C)[C@H]1/C=C/[C@@](C)(O)CC[C@@H](O)[C@@](C)(O)Cc2cc(co2)CC1 [FURANOCEMBRANOID 3]
[1]
  IC50: 9.6 µg/mL (≈ 28.5 µM)
[2]
  IC50: 7.1 µg/mL (≈ 21.1 µM)
HepG2
  IC50: 5.7 µg/mL (≈ 16.9 µM)
[3]
  IC50: 8.2 µg/mL (≈ 24.4 µM)
SW-620
  IC50: 5.6 µg/mL (≈ 16.6 µM)

## CC(C)[C@H]1/C=C/[C@@](C)(O)CC[C@@H](O)[C@@](C)(O)C[C@H]2C=C(CC1)C(=O)O2 [FURANOCEMBRANOID 4]
[1]
  IC50: 9.6 µg/mL (≈ 27.2 µM)
[2]
  IC50: 9.3 µg/mL (≈ 26.4 µM)
HepG2
  IC50: 6.1 µg/mL (≈ 17.3 µM)
[3]
  IC50: 8.1 µg/mL (≈ 23 µM)
SW-620
  IC50: 6 µg/mL (≈ 17 µM)
